Like-named read-outs stand apart in the source and are kept apart here.
Key:
[1] = cited from earlier work
[2] = type: in vivo, mice; details: for Cmax in amygdala ECF adjusted for recovery rate: adjusted for recovery rate (4.58%)
In short: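 Male Oxt KO and wildtype C57BL/6J mice, housed singly. The day before, mice were anaesthetised with tribromoethanol and fitted with a jugular catheter and two linear microdialysis probes (18 kDa cut-off) in amygdala and hippocampus. Oxt (12 µg total) was given nasally (2 × 6 μl saline on the rhinarium) or i.p. in 0.1 ml saline. Dialysates were taken every 30 min for 2 h, vacuum-dried without heat, stored at -80°C, and measured unextracted by RIA.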

Plasma Oxt = type: in vivo, mice; details: for half-life: male, mouse; for time of return of plasma Oxt concentration to baseline / half-life / AUCG / AUCI / Cmax: plasma; for AUCG / AUCI / Cmax: nasal 12 μg, ELISA, mean ± s.e.m.
In short: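 Male Oxt KO and wildtype C57BL/6J mice received Oxt (12 µg total) nasally (2 × 6 μl saline pipetted bilaterally on the rhinarium) or i.p. (0.1 ml saline). Blood was drawn through a jugular catheter every 30 min for 2 h and double-centrifuged (6000 rpm, 15 min, 4°C). Plasma plus an equal volume of 0.1% TFA was extracted on C18 Sep-Pak columns and assayed by Oxt ELISA. Cmax, T1/2, AUCG (pg*30 min/sample) and AUCI were calculated.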

[3] = cited from earlier work; remark: listed apart in the source
[4] = mice and rats, nonhuman primates, humans
[5] = wildtype C57BL/6J male mice, N = 8

CC[C@H](C)[C@@H]1NC(=O)[C@H](Cc2ccc(O)cc2)NC(=O)[C@@H](N)CSSC[C@@H](C(=O)N2CCC[C@H]2C(=O)N[C@@H](CC(C)C)C(=O)NCC(N)=O)NC(=O)[C@H](CC(N)=O)NC(=O)[C@H](CCC(N)=O)NC1=O [Oxt, oxytocin]
persistence of the rise of plasma Oxt after nasal application ([1]; earlier studies): 75 to 90 min
time of peak of plasma Oxt after nasal application ([1]; earlier studies): 15 to 30 min
time of peak of Oxt in circulation after nasal application [1, 4]: 15 to 30 min
time of return of Oxt in circulation to baseline after nasal application [1, 4]: 75 to 90 min
time of rise in CSF Oxt after nasal application ([1]; ref 22, 23, 28): 15 to 30 min
time of rise in CSF Oxt after nasal application ([1]; ref 24): 75 min
time of rise in CSF Oxt after nasal application ([1]; ref 26): 60 min
time of return of Oxt concentration to baseline ([2]; Oxt KO mice, amygdala, intraperitoneal injection): 60 to 90 min
time at which Cmax of Oxt occurred ([2]; after nasal administration, current study, 30-min sampling): 30 to 60 min
Cmax in amygdala ECF adjusted for recovery rate ([2]; intraperitoneal injection, wildtype mice, amygdala): 0.91 ± 0.27 ng/mL
Cmax in amygdala ECF adjusted for recovery rate ([2]; nasal administration, wildtype mice, amygdala): 4.16 ± 1.00 ng/mL
time of peak concentration in brain ECF and plasma ([2]; nasal and intraperitoneal administration, wildtype mice): 30 to 60 min
time for which Oxt remained detectable in amygdala and hippocampus ([2]; nasal, Oxt KO mice): 90 min
time of return of plasma Oxt concentration to baseline (Plasma Oxt; Oxt KO mice, intraperitoneal injection): exceeding 120 minutes
time of return of plasma Oxt concentration to baseline (Plasma Oxt; Oxt KO mice, nasal administration): 90 to 120 min
half-life (Plasma Oxt; C57BL/6J (wildtype), inhaled or intranasal, 12 ug): 25.8 ± 6 min
half-life (Plasma Oxt; C57BL/6J, ip, 12 μg): 32 ± 9.1 min
half-life (Plasma Oxt; Oxt KO, ip, 12 μg): 34.5 ± 8.9 min
AUCG (Plasma Oxt; Oxt KO male mice, N = 7): 7920 ± 1280b pg*30 min/sample
AUCI (Plasma Oxt; Oxt KO male mice, N = 7): 6120± 1280 pg*30 min/sample
Cmax (Plasma Oxt; Oxt KO male mice, N = 7): 131 ± 29 pg/sample
AUCG (Plasma Oxt; [5]): 23,600 ± 4880a pg*30 min/sample
AUCI (Plasma Oxt; [5]): 17,300 ± 5260 pg*30 min/sample
Cmax (Plasma Oxt; [5]): 398± 101 pg/sample
time for which Oxt was detected in circulation (Plasma Oxt; nasal, Oxt KO mice, spiking in the first 30 minutes): 90 min
share of the total Oxt that reaches the CNS ([3]; intravenous injection): 2×10^−6
share of the total Oxt that reaches the CNS ([3]; nasal administration): 5×10^−6
